# High-throughput results: PubChem BioAssay, several laboratories
# Shown are actives, neighbours in structure and some others; about 4.5% of the full set was active somewhere.
# XBP1 UPR activ – activators of adaptive XBP1 UPR arm, primary screen, cell-based, CHO-XBP1 luciferase reporter, luminescence, uHTS | activation, % at 20 µM | actives 0.33% (n = 330,000) | IRE1-XBP1 UPR activation; percent of tunicamycin response, DMSO as zero;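 active = versus positive control, 20 µM dose yields 30% or more activation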;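 also: 100% = tunicamycin at 10 µg/mL and 0% = DMSO only wells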
#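 Material: CHO-XBP1 cells stably carrying IRE1-XBP1-driven luciferase reporter / Amount: 1000 cells per well / Compound: 20 µM, 1% DMSO / Times: 6 h treatment, 37 °C / Detection: luciferase luminescence / Measure: % activation of reporter signal versus tunicamycin and DMSO controls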
# CHOP inhibitor – inhibitors of CHOP promoter induction, primary screen, cell-based, unfolded protein response, luciferase reporter. inhibition, % at 10 µM. CHO-K1 CHOP-promoter luciferase, tunicamycin-induced, 15-18 h. actives 3.8% (n = 220,000);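 active = compounds that reduced the stress-induced luciferase reporter signal by more than about 70% of percent inhibition, limit read from the data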;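 also: 0% = tunicamycin plus vehicle and 100% = wells without tunicamycin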
# PfM18AAP inh – PfM18AAP inhibitors, malaria aminopeptidase, primary screen, biochemical, QFRET, recombinant enzyme. H-Glu-NHMec fluorogenic cleavage. actives 1.2% (n = 290,000). M18 aspartyl aminopeptidase (Plasmodium falciparum 3D7). inhibition, % at 7.35 µM. AID 1822, 2009;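 active = inhibition above the campaign mean inhibition over all tested compounds plus 3 SD, cut at about 28% in these data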;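 also: 0% = plate median of test compound wells and 100% = 2 mM ZnCl2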
# NS3 helicase inh – inhibitors of HCV NS3 helicase, primary screen, biochemical, Cy5 molecular beacon fluorescence; actives 0.56% (n = 290,000); NS3 helicase DNA unwinding; AID 1800, 2009; inhibition, % at 10.9 µM; Hepatitis C virus NS3 helicase;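 active = inhibition above the mean of all tested compounds plus 3 SD, set per campaign, cut at about 35% in these data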;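 also: 0% = DMSO wells and 100% = thioflavine S control wells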
#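 System: NS3 helicase fragment of HCV / Schedule: 1 h at 25 °C / Control set: DMSO alone as 0% and 110 µM thioflavine S as 100% / Reagent: Cy5/quencher beacon DNA duplex and ATP to start / Technique: Cy5 fluorescence / Replication: singlicate / Evaluation: % inhibition of end-to-start signal ratio versus controls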
# p97 ATPase inh – inhibitors of human p97 ATPase, primary screen, biochemical; recombinant p97 ATPase, Kinase-Glo ATP luminescence, 3 h; inhibition, % at 8 µM; actives 0.42% (n = 220,000); in the data active = inhibition above about 15%;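 also: 0% = DMSO vehicle and 100% = wells lacking enzyme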
# Target sequence (P55072 whole entry, looked up): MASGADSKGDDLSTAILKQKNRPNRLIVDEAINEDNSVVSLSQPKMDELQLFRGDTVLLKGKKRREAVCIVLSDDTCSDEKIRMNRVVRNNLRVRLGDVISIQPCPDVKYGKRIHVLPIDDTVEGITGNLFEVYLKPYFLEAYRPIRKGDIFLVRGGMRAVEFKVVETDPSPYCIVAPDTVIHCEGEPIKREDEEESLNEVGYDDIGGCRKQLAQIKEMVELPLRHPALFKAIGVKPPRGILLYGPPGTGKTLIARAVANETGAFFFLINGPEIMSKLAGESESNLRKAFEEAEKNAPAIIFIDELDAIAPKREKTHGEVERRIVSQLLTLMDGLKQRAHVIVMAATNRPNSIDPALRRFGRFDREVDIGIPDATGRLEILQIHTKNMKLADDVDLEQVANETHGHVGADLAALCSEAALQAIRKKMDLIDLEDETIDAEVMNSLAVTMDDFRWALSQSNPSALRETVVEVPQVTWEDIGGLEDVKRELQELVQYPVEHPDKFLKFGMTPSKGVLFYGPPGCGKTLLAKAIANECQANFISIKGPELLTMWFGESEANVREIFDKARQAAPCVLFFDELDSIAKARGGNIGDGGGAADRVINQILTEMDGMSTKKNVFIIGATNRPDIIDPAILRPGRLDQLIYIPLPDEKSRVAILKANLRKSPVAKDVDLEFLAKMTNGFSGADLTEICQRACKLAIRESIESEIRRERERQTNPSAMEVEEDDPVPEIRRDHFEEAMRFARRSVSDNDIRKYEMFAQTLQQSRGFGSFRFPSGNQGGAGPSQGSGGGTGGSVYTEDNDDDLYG
# CHOP UPR activ – activators of apoptotic CHOP UPR arm, primary screen, cell-based, CHO-CHOP luciferase reporter, luminescence, uHTS | UPR activation; percent of tunicamycin response over DMSO baseline | activation, % at 10 µM | actives 0.34% (n = 330,000) | AID 449763, 2010;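 active = at 10 µM dose, activation of 40% or more, normalized to positive control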;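 also: 100% = tunicamycin at 10 µg/mL and 0% = DMSO alone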
#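 Dosing – one dose, 10 µM in 0.5% DMSO · System – CHO-CHOP cells, stable luciferase reporter of PERK-eIF2a-CHOP signalling · Input – 500 cells/well · Control set – tunicamycin 10 µg/mL final as positive, DMSO-only wells as negative · Timing – 6 h compound treatment, 37 °C · Measure – % activation vs tunicamycin · Technique – luminescence read with Steady-Glo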
# CHOP confirm – retest of CHOP induction inhibitors, confirmation, cell-based; shares compounds with CHOP inhibitor; CHO-CHOP promoter luciferase reporter, tunicamycin-induced, luminescence; inhibition, % at 10 µM; actives 45% (n = 2,100); AID 504437, 2011;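 active = mean of three repeat readings of reporter signal inhibition above a set limit, cut at about 70% in these data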;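 also: 0% = tunicamycin plus vehicle and 100% = wells lacking tunicamycin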
# * hit, by the source's call; x = not tested or not shown.
SMILES,XBP1 UPR activ,CHOP inhibitor,PfM18AAP inh,NS3 helicase inh,p97 ATPase inh,CHOP UPR activ,CHOP confirm
COc1ccccc1CNC(=O)c1cn(C)c2ccc(S(=O)(=O)N3CCCC3)cc2c1=O,-2,106*,0,-8,2,1,52
COc1ccc(-n2c(-c3cc(-c4ccccc4)sc3N)n[nH]c2=S)cc1,1,100*,14,2,3,1,8
COC(=O)c1nn(-c2ccc(OC)cc2)c(=O)cc1O,-3,-14,-5,4,-1,1,x
COc1ccccc1-c1cc(C(F)(F)F)nc(S(=O)(=O)CCCC(=O)N2CCOCC2)n1,-10,x,-7,-2,5,-5,67
CCCCc1c(C)nn(-c2nnc3c4ccccc4n(CC)c3n2)c1C,29,105*,1,-3,2,3,99*
C/C(=N\NC(=O)CC1N=C(Cc2ccccc2)NNC1=O)c1ccc(Cl)cc1Cl (centres undefined),3,99*,-3,12,-3,0,28
Cc1nn(Cc2ccc(Cl)cc2)c(C)c1NC(=O)c1cc(-c2ccc3c(c2)OCO3)on1,-3,102*,2,-2,5,0,62
O=C(NCC1CCCO1)C1CCCN(S(=O)(=O)c2ccc(Cl)cc2)C1 (centres undefined),-2,x,4,3,x,2,x
Cc1ccccc1-c1noc(-c2ccc(O)cc2)n1,2,105*,7,-3,-2,3,23
O=C(CN(Cc1ccco1)Cc1cccs1)N1CCN(S(=O)(=O)c2cccc(F)c2)CC1,0,x,x,x,x,-2,x
NC(=O)c1c(NC(=O)CCCC(=O)O)sc2c1CCCCCC2,-2,-18,10,7,-4,0,x
CCCc1nc2oc(C(=O)c3ccccc3)c(N)c2c2c1COC(C)(C)C2,5,110*,1,-5,3,-4,97*
O=C(Nc1ccc(Cl)cc1)Nc1ccc2c(c1)OCO2,2,x,-7,9,x,7,x
CCN(C(=O)c1cccc(NC(=O)c2ccccc2)c1)C1CCCCC1,-3,x,1,-6,x,2,x
COC(=O)c1c(NC(=O)c2ccccc2[N+](=O)[O-])sc2c1CC(C)(C)NC2(C)C,-3,-31,3,-8,-3,-1,x
COc1ccc(-c2c(C)nn3c(N4CCN(Cc5ccccc5)CC4)cc(C)nc23)cc1OC,-2,29,0,-2,0,0,x
Cc1ccc(-c2noc(-c3ccccc3Br)n2)cc1,-3,-28,0,1,3,2,x
CCOC(=O)c1ccc(NC(=O)c2nc[nH]c2C(=O)N[C@@H](CC(C)C)C(=O)OC(C)(C)C)cc1,2,25,x,x,x,2,x
FC(F)(F)c1ccc(/C=N/NC(=S)NC2CCCCC2)cc1,-1,106*,4,-3,4,-1,108*
Cc1ccc(-c2noc(Cn3nc(C(=O)O)c4ccccc4c3=O)n2)cc1,1,x,0,-6,x,5,x
O=C(O)CSCC(=O)Nc1ccc(C2CCCCC2)cc1,-5,99*,4,5,-1,-8,108*
CCCCn1c(O)c(/C=C/C=C/C=Nc2ccccc2)sc1=S,7,-3,12,22,0,0,x
COc1ccc(C(=O)N/N=C(/C)c2cccc(NC(=O)c3ccncc3)c2)cc1OC,-4,x,-4,1,x,-2,x
O=C(Nc1ccc(F)cc1)Nc1ccc(N2CCCC2)c(S(=O)(=O)Nc2ccccc2Cl)c1,6,97*,-12,-9,3,10,91*
CCc1ccc(OCc2n[nH]c(=S)n2C(C)CCCC(C)C)cc1 (centres undefined),-2,105*,1,12,-4,0,113*
SMILES,XBP1 UPR activ,CHOP inhibitor,PfM18AAP inh,NS3 helicase inh,p97 ATPase inh,CHOP UPR activ,CHOP confirm
CN(C)c1ccc(CNC23CC4CC(CC(C4)C2)C3)cc1,x,x,0,-3,2,x,x
COc1ccc(CCNC(=O)CN(c2cccc([N+](=O)[O-])c2)S(C)(=O)=O)cc1,-2,-20,-6,-2,3,-1,x
c1ccc(C2=Nn3c(nnc3-c3cc(-c4ccccc4)n[nH]3)SC2)cc1,26,47,5,-13,10,7,x
CC(C)NC(=O)c1cccc2c1-c1ccccc1C2=O,-1,x,-3,-2,x,-1,x
BrC(=C\c1ccccc1)/C=N/N1CCN(Cc2ccccc2)CC1,-5,98*,-3,-8,-6,0,30
CCOc1ccc(N(CC(=O)Nc2cccc(Cl)c2)S(=O)(=O)c2c(C)noc2C)cc1,-6,107*,-14,-4,-5,0,81*
Cc1cc(C)cc(OC2CCCCC2NS(=O)(=O)c2ccccc2)c1 (centres undefined),0,99*,-4,-8,-1,-1,70*
COc1ccc(OCCCC(=O)Nc2cc(S(=O)(=O)N3CCCCC3)ccc2OC)cc1,-6,x,x,x,x,1,x
N#Cc1c(N)nc(-c2ccccc2)nc1-c1ccccc1,5,107*,5,-2,2,0,21
Clc1ccccc1CN1CCN(/N=C/C=C/c2ccco2)CC1,3,0,-6,0,-1,3,x
CC1CCCN(C(=O)COC(=O)Cc2ccc(Cl)cc2)C1 (centres undefined),0,x,0,-6,x,1,x
Cc1ccc(-c2ccc(/C=C3\C(=O)ON=C3c3ccccc3)o2)c([N+](=O)[O-])c1,-3,111*,8,14,-6,25,80*
COc1cc(C)nc(N2CCCC(C(=O)Nc3cccc(Cl)c3C)C2)n1 (centres undefined),2,105*,-6,2,4,-1,95*
Cc1nc(N)sc1-c1csc(Nc2ncccn2)n1,x,103*,-1,-11,6,x,-211
Cc1nc2oc(C(=O)c3ccc(Br)cc3)c(N)c2c2c1COC(C)(C)C2,5,101*,0,1,-5,1,-62
COc1ccc(C(C(=O)NCC2CCCO2)N(Cc2cccs2)C(=O)c2snc(C(N)=O)c2N)cc1 (centres undefined),-4,x,3,26,x,1,x
CC(C)(CN1CCCCC1)NS(=O)(=O)c1ccc(Cl)cc1,-2,24,3,1,2,-1,x
